Data as given in ChEMBL document CHEMBL3244085, “Synthesis and biological evaluation of 10-oxa-11-deoxyprostaglandin E1 and 10-nor-9,11-secoprostaglandin F1 and their derivatives” (1978).
Calls of active or inactive are those of the source. No cut-off for these calls is given here.

Columns and labels:
[1] = (§1) Inhibition of PGE2-induced colon smooth muscle contraction in gerbil at 80 ug/15 ml pretreated for 30 seconds followed by PGE2-challenge measured after 90 seconds relative to control; format: functional, Gerbillinae
In short: (§2)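 Isolated colon smooth muscle from male gerbils in a chamber (Holton method). Compound is introduced at the stated level per 15 mL; 30 s later 40 ng PGE2 is added. Antagonism is read as % inhibition of the PGE2 response.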

[2] = (§3) Inhibition of PGE2-induced colon smooth muscle contraction in gerbil at 40 ug/15 ml pretreated for 30 seconds followed by PGE2-challenge measured after 90 seconds relative to control; format: functional, Gerbillinae; in short: as §2
Cricetinae = assay: Induction of uterus contraction in hamster at 20 ug; format: functional, tissue-based
In short: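 Isolated hamster uterine strip in vitro, Holton method; compound added at 20 µg and scored for oxytocin-like contractile activity.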

[3] = (§4) Inhibition of PGE2-induced colon smooth muscle contraction in gerbil at 20 ug/15 ml pretreated for 30 seconds followed by PGE2-challenge measured after 90 seconds relative to control; format: functional, Gerbillinae; in short: as §2
Hamster [4] = assay: Interruption of pregnancy in hamster at 1 mg, sc administered on day 3 of pregnancy; format: functional, organism-based; details: Cricetinae
In short: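 Pregnant hamsters, ten per compound. A single 1 mg per animal dose is given subcutaneously in ethanol on day 3 of pregnancy, and interruption of pregnancy is scored (modified Giannina method).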

[5] = (§5) Inhibition of PGE2-induced colon smooth muscle contraction in gerbil at 125 ug/15 ml pretreated for 30 seconds followed by PGE2-challenge measured after 90 seconds relative to control; format: functional, Gerbillinae; in short: as §2
Gerbillinae [6] = assay: Inhibition of PGE2-induced colon smooth muscle contraction in gerbil at […] pretreated for 30 seconds followed by PGE2-challenge measured after 90 seconds; format: functional; in short: as §2
Gerbillinae [7] = assay: as §1; format: functional; in short: as §2
Gerbillinae [8] = assay: as §3; format: functional; in short: as §2
Gerbillinae [9] = assay: as §4; format: functional; in short: as §2
Gerbillinae [10] = assay: as §5; format: functional; in short: as §2
Hamster [11] = assay: Interruption of pregnancy in hamster at 12.5 ug, sc administered on day 3 of pregnancy relative to control; format: functional, Cricetinae

| Compound | Activity (Cricetinae) | Activity (Hamster [4]) | further results |
| --- | --- | --- | --- |
| CCCCC[C@H](O)/C=C/[C@@H](CO)[C@H](CO)CCCCCCC(=O)OC | inactive | inactive | inhibition (INH) [1]: 26%; inhibition (INH) [2]: 14%; inhibition (INH) [3]: 0%; inhibition (INH) [5]: 41% |
| CCCCC[C@](C)(O)/C=C/[C@H]1COC(=O)[C@@H]1CCCCCCC(=O)OC (racemic) | inactive | inactive | inhibition (Gerbillinae [6]): inactive |
| CCCCC[C@@](C)(O)/C=C/[C@H]1COC(=O)[C@@H]1CCCCCCC(=O)OC (racemic) | inactive | inactive | inhibition (Gerbillinae [6]): inactive |
| CCCCC[C@@H](O)/C=C/[C@@H](CO)[C@H](CO)CCCCCCC(=O)OC | inactive | inactive | inhibition (Gerbillinae [7]): inactive; inhibition (Gerbillinae [8]): inactive; inhibition (Gerbillinae [9]): inactive; inhibition (Gerbillinae [10]): inactive |
| CCCCC[C@@H](O)/C=C/[C@H]1COC(=O)[C@@H]1CCCCCCC(=O)OC (single isomer, unassigned) | inactive | inactive | – |
| CCCCC[C@H](O)/C=C/[C@@H]1[C@@H](C/C=C\CCCC(=O)O)[C@@H](O)C[C@H]1O [DINOPROST] | – | – | Activity (Hamster [11]): 100% |
| CCCCC[C@H](O)/C=C/[C@H]1COC(=O)[C@@H]1CCCCCCC(=O)OC (racemic) | inactive | inactive | – |
